Data set [1] can be described thus: Absorption property of compound in DMSO assessed as strong absorption wavelength at 1 x 10^-3 M by UV-spectra analysis. In kind it is physicochemical. Particulars: 1000 µM. Put shortly: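 Stocks 1 mM in DMSO; spectra run over […] range (units as printed), 300–800 nm in 1 nm steps, room temperature, quartz cuvettes, UV-vis spectrophotometer.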
The nature of data set [2]: Drug uptake in BALB/c nude mouse xenografted with A549 cells assessed as drug level in tumor tissue at 0.3 mg/kg, iv measured at 12 hrs by fluorescence assay. In kind it is ADME, organism-based, Neoplasm. As to conditions: in vivo. In short, it runs like this: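 A549 tumor-bearing mice dosed via tail vein (1 mg/kg in methods; 0.3 mg/kg in text) at tumors ~150–170 mm3, n = 3; whole-body imaging 0–24 h; at 6 and 12 h mice killed, heart, liver, spleen, lung, kidney, brain, tumor imaged ex vivo, excitation 420 nm, emission 650 nm.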

The next data set deals with Cavia porcellus. As to the kind of experiment: Phototoxicity in guinea pig assessed as change in auricles of left ear at 4.5 mg/kg, iv in presence of 10 mW/cm2 light irradiation for 10 mins measured after 1day of light irradiation by H and E staining based microscopic analysis. It counts as organism-based. Particulars: in vivo.
Data set [3] has as its system A549. As to the kind of experiment: Induction of apoptosis in human A549 cells assessed as early apoptotic cell incubated for 4 hrs under dark condition by annexin V-FITC and propidium iodide staining based flow cytometric analysis (reference value: 0.07%). Particulars: a549, 4 h. For orientation: Flow cytometry measures light scatter and fluorescence of single cells or particles in a stream.

The subject of data set [4] is A549. The experiment in a line: Induction of apoptosis in human A549 cells assessed as necrosis incubated for 4 hrs under dark condition by annexin V-FITC and propidium iodide staining based flow cytometric analysis (reference value: 0.00%). It counts as cell-based. Particulars: a549, 4 h.
Data set [5] deals with A549. The experiment in a line: Photodynamic antitumor activity against human A549 cells xenografted in BALB/c nude mouse assessed as survival time at 0.3 mg/kg, iv incubated for 24 hrs followed by laser light irradiation at 120 J/cm2 measured up to 70 days. In kind it is functional, organism-based. In short, it runs like this: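 Nude mice bearing A549 xenografts, 0.3 mg/kg drug i.v. then 650 nm laser 120 J/cm2 at 180 mW/cm2 after 24 h; survival shown as Kaplan-Meier with log-rank test, n = 5.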
On the technique in general: A xenograft is tissue or cells of one species grown in another, often human tumour cells in immunodeficient mice.

The nature of data set [6]: Drug localization in mitochondria of human A549 cells at 1 uM after 4 hrs by mito-tracker green based fluorescence microscopic method. Particulars: a549, 4 h. In kind it is ADME. In short, it runs like this: (§1)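 A549 cells on coverslips at 1×10^4 cells/mL exposed to […] (so in the source) photosensitizer in complete medium for 4 h, washed, fixed in 4% paraformaldehyde 20 min, then probed 30 min at 37 °C with Mito-Tracker Green, Lyso-Tracker Blue or ER-Tracker Green; fluorescence microscopy, three repeats, minimal ambient light.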

The nature of data set [7]: Drug localization in endoplasmic reticulum of human A549 cells at 1 uM after 4 hrs by DiOC6(3) ER-tracker green based fluorescence microscopic method. As to conditions: a549, 4 h. It counts as ADME, subcellular. In short, it runs like this: as §1

Active and inactive are the calls of the source. No cut-off for these calls is given here.

Regarding `CCCCOC(C)c1c(C)c2cc3nc(c4c5[nH]c(cc6nc(cc1[nH]2)C(C)=C6CC)c(C)c5C(=O)C4)[C@@H](CCC(=O)NCC(=O)CCC(=O)O)[C@@H]3C` (stereo partly specified), the Activity in data set [1] is 660 to 670 nm; in the data set with Cavia porcellus it was “Non-Toxic”; in the data set on A549 [3] it was 3.16%; in the data set with A549 [4] it was 2.3%. The Drug uptake entry in data set [2], in data set [6] and in data set [7] was “Active” in each case. Besides, in the data set on A549 [5], the result was Active.

Turning to `CCC1=C(C)c2cc3[nH]c(cc4nc(c5c6[nH]c(cc1n2)c(C)c6C(=O)C5)[C@@H](CCC(=O)NCC(=O)CCC(=O)O)[C@@H]4C)c(C)c3C(C)OCCO` (stereo partly specified), the Activity in data set [1] was 660 to 670 nm; with Cavia porcellus, “Non-Toxic”; with A549 [3], 4.63%; with A549 [4] it was 2.75%. Also, the Drug uptake entry in data set [2], in data set [6] and in data set [7] was “Active” in each case. In addition, the outcome in the data set on A549 [5] was Active.

The values are drawn from ChEMBL document CHEMBL4376862, “Synthesis and evaluation of novel chlorophyll a derivatives as potent photosensitizers for photodynamic therapy” (Eur J Med Chem, 2020).
